Screening results from PubChem.
This is one part of a sample in which hits are shown more often than they occur.
PGC1a Ac signal = compounds raising PGC1a acetylation signal, primary screen, PGC1a modulator project, cell-based, U2OS, AlphaScreen, signal-increasing mode | overnight | activation, % at 15.6 µM | AID 651723, 2012 | hit rate 0.21% among 350,000;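 active = every replicate reaching activation of at least 50%, whatever the mean replicate activation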;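 note: hits raise the AlphaScreen acetylation signal above neutral controls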
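System: Flag-PGC1a/GCN5 U2OS cells | Quantity: 7000 cells/well | Times: Overnight compound treatment, 37 °C | Measured by: AlphaScreen proximity luminescence, anti-acetyl-lysine antibody | Dosing: One concentration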
* = called active by the depositor.

SMILES	PGC1a Ac signal
O=C(O)/C=C/c1cnc[nH]1	-106
CC(C)n1c(=S)[nH]c2cc(Cl)ccc21	-69
NS(=O)(=O)c1cccc(NC(=O)CSc2ccccn2)c1	-48
C#CC(=O)N(c1ccc(OC)c(OC)c1)C(C(=O)NC1CCCC1)c1cccs1 (centres undefined)	-103
CC(C)(C)NC(=O)Cn1nnc(-c2ccccc2NC(=O)c2ccco2)n1	-44
CCOC(=O)C1=C(NC(=O)c2ccc(Br)o2)Nc2ccccc2N=C1	-42
CCSc1ccccc1C(=O)NCCCn1ccnc1	-95
CC(=O)CS(=O)(=O)c1ccc(Oc2ccc(S(=O)(=O)CC(C)=O)cc2)cc1	-41
CN(C)CCCN(C(=O)CCOc1ccccc1)c1nc2ccc(F)cc2s1	-50
CC1(C(=O)Nc2cccc(C#N)c2)CCN1C(=O)CCc1ccccc1 (centres undefined)	-44
O=[N+]([O-])c1ccc(/C=N/n2c(CO)nc3ccccc32)s1	53*
CCOc1nc(NC(=O)NS(=O)(=O)c2ccccc2F)nc(-c2ccccc2)n1	-50
Cn1c(=O)c2c(ncn2CC(=O)O)n(C)c1=O	-43
CCCNC(=O)c1ccc(COc2ccc(Cl)cc2)o1	-48
Cc1noc(C)c1NC(=O)Nc1ccc2c(c1)C(=O)N([C@@H](C)CO)C[C@@H](C)[C@@H](CN(C)CC1CCCCC1)OCCCC[C@H](C)O2	-55
COc1ccc(NC(=O)/C(Cl)=C(/Cl)S(=O)(=O)Cc2ccccc2)cn1	-64
O=C(NCCN1CCOCC1)c1ccc(=O)oc1	52*
O=C(c1cc(-c2ccccc2)nc2ccccc12)N1N=C(C(F)F)CC1(O)C(F)F (centres undefined)	-38
Cc1ccc(S(=O)(=O)N2C[C@@H]3N[C@H](C2)[C@@H]3c2ccc(-c3cccc(C)c3)cc2)cc1	66*
Cc1ccc(-c2c(C#N)c(N)n(-c3ccccc3)c(=O)c2C#N)cc1	66*
C[C@H](CO)N1C[C@H](C)[C@H](CN(C)Cc2ccc(Oc3ccccc3)cc2)Oc2c(NC(=O)Nc3ccc4c(c3)OCO4)cccc2C1=O	-40
O=C(c1ccc(Cl)cc1)C(Cn1cncn1)C(Sc1ccccc1)c1ccccc1 (centres undefined)	-61
CCn1c2ccccc2c2cc(/C=N/n3cn[nH]c3=S)ccc21	-42
Cc1ccccc1S(=O)(=O)NCC[C@@H]1CC[C@H](NC(=O)C2CCOCC2)[C@@H](CO)O1	-45
O=C(Nc1cccc(S(=O)(=O)N2CCOCC2)c1)c1ccco1	67*
SMILES	PGC1a Ac signal
O=[N+]([O-])c1ccc(N2CCN(CC3CCCCC3)CC2)cc1	63*
Cn1cc(C(=O)N/N=C/C(Br)=C\c2ccccc2)ccc1=O	128*
CCn1nnc(NC(=O)c2ccc(C(C)(C)C)cc2)n1	-41
Cc1ccccc1CS(=O)(=O)c1nnc([C@H](CC(C)C)NC(=O)OC(C)(C)C)o1	74*
O=C(Nc1ccc(Nc2ccncc2)cc1)c1ccc([N+](=O)[O-])cc1	70*
CN(Cc1cnc2nc(N)nc(N)c2n1)c1ccc(C(=O)N[C@@H](CCC(=O)O)C(=O)O)cc1	-43
CC(NS(=O)(=O)c1ccccc1Cl)C1CC2CCC1C2 (centres undefined)	102*
Cc1cc(Nc2ccccc2)cc(=O)n1C	-59
Cc1nnc(Nc2ccc3c(c2)OCO3)c2ccccc12	84*
O=C(Nc1ccccc1N1CCOCC1)C1(c2ccc(Cl)cc2)CCC1	-41
C[C@H]1CN([C@@H](C)CO)C(=O)Cc2cc(NS(=O)(=O)c3ccc(F)cc3)ccc2O[C@@H]1CN(C)C(=O)Nc1ccc2c(c1)OCO2	-55
CCCCCCC[C@@H](C/C=C/CCC(=O)O)OC	-45
COc1ccc2sc(C)[n+](C)c2c1	-55
CC(C)OC(=O)c1c(F)c(F)c(N2CCOCC2)c(F)c1F	-57
O=C(Cc1cccnc1)N1CC(=O)N2[C@H](CO)[C@@H](c3ccc(C#CC4CCCCC4)cc3)[C@H]2C1	-50
CCOC(=O)c1cn(-c2ccccc2)nc1-c1cccnc1	77*
CCCCn1c(=NC(=O)c2cccnc2)c(C(=O)OCC)cc2c(=O)n3ccccc3nc21	115*
CCN1CCN(C(=O)c2c(-c3c(F)cccc3Cl)noc2C)CC1	71*
COc1cnc(-c2ccccn2)nc1Sc1ccc(C)cc1	-60
O=C(NCc1ccc2c(c1)OCO2)c1nc(S(=O)(=O)Cc2ccccc2)ncc1Cl	74*
O=C(C[C@@H]1CC[C@@H]2[C@H](COC[C@@H](O)CN2S(=O)(=O)c2ccc(Cl)cc2)O1)N[C@@H]1CCN(Cc2ccccc2)C1	-48
Cc1cc(C)c2c(=O)[nH]n(C3CCCCCC3)c2n1	-88
CCOc1c(Br)cc(/C=C2/SC(=O)N(CC(=O)N3CCCC3)C2=O)cc1OC	96*
Cc1cccc(C)c1NC(=O)C(NC(=O)c1ccccn1)c1ccc([N+](=O)[O-])cc1 (centres undefined)	-42
O=C1/C(=C/c2ccncc2)CCC/C1=C\c1ccncc1	-78
SMILES	PGC1a Ac signal
O=[N+]([O-])c1cc(-c2nnc(Nc3ccc(O)cc3)c3ccccc23)ccc1N1CCOCC1	129*
CCN(CC)C(=O)[C@H]1CC(CC(=O)NCc2cccc(C(F)(F)F)c2)C(=O)N2CCc3c([nH]c4ccccc34)[C@]12C (some centres undefined)	-54
Nc1ccccc1-c1ccn[nH]1	-41
O=[N+]([O-])c1cc(-c2ncccn2)c([N+](=O)[O-])s1	-61
O=C(NC(Nc1cc(C(F)(F)F)ccc1Cl)C(=O)c1ccccc1)c1ccccc1 (centres undefined)	100*
CCOC(=O)CSc1nnc(-c2ccc(OC)cc2)n1CC	100*
Cc1cc(S(=O)(=O)Nc2ccc3ccccc3c2)c(C)s1	58*
CC(=O)ON=C1C=CC(=C(C#N)c2ccccc2)C=C1	-41
CCOc1ccc2nnc(-c3ccc(Br)cc3)n2n1	52*
Cc1ccc(NC(=S)c2ccncc2)c(C)c1	164*
COc1ccccc1CN1C[C@@H]2N[C@H](C1)C2c1ccc(-c2ccccc2OC)cc1 (some centres undefined)	70*
CCC(C)NCCOCCOc1ccc(C)cc1OC (centres undefined)	-50
CC(=O)[C@H]1CC[C@H]2[C@@H]3CC=C4C[C@@H](OS(=O)(=O)O)CC[C@]4(C)[C@H]3CC[C@]12C	-47
Cc1c(C(=S)Nc2ccccc2)cnn1-c1ccc([N+](=O)[O-])cc1	71*
Cc1nc2ccccc2n2c(O)c(CC(=O)O)cc12	-41
CC(C)OC(=O)CSc1nc2cccnc2n1-c1ccc(F)cc1	53*
C[C@@H]1CN([C@@H](C)CO)C(=O)c2c(c3ccccc3n2C)-c2ccccc2CO[C@@H]1CN(C)C(=O)c1cc(Cl)cc(Cl)c1	96*
CCOC(=O)C1=CC[C@@H](c2ccc(OC)cc2)N(S(=O)(=O)c2ccc(C)cc2)[C@H]1CC	90*
